Measurements reported in ChEMBL document CHEMBL1156107, “Synthesis of new alkylaminooxysterols with potent cell differentiating activities: identification of leads for the treatment of cancer and neurodegenerative diseases” (J Med Chem, 2009).
Calls of active or inactive are those of the source. The calls are words filed in the database; no cut-off is given here.

Columns and labels:
[1] = Cytotoxicity against human U87 cells after 72 hrs by trypan blue exclusion assay; assay type: functional, cell-based, U-87MG ATCC; conditions: U-87 MG
In short: (§1)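 Cells were exposed for 72 h to the test agent at increasing concentrations from 10 nM to 20 μM, at 37 °C in humidified 5% CO2. Cells were scraped and resuspended in 0.25% w/v trypan blue in PBS, and dead cells were counted under a light microscope in a Malassez chamber. IC50 is the concentration giving 50% cytotoxicity. Values are mean ± SE of three independent experiments, each run in duplicate.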

[2] = system: B16-F10; assay: Cytotoxicity against mouse B16F10 cells after 72 hrs by trypan blue exclusion assay; assay type: functional, cell-based; conditions: B16-F10, 72 h; in short: as §1
[3] = system: SH-SY5Y; assay: Cytotoxicity against human SH-SY5Y cells after 72 hrs by trypan blue exclusion assay; assay type: functional, cell-based; in short: as §1
[4] = system: SK-MEL-28; assay: Effect on human SK-MEL-28 cell morphology assessed as appearance of type 4 melanosomes at 1 uM after 48 hrs by transmission electron microscopy
[5] = system: P19; assay: Cytotoxicity against mouse P19 cells assessed as modification of cell morphology; assay type: functional
[6] = system: A549; assay: Cytotoxicity against human A549 cells after 72 hrs by trypan blue exclusion assay; assay type: functional, cell-based; conditions: A549, 72 h; in short: as §1
[7] = system: MCF7; assay: Induction of human MCF7 cell differentiation assessed as lipid accumulation in intracytoplasmic vesicle at 1 uM after 48 hrs by oil red O staining-based light microscopy; assay type: functional
In short: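 MCF-7 cells on glass coverslips treated with drug, fixed in 3.7% paraformaldehyde for 1 h at room temperature, and stained with oil red O in 60% isopropanol with hematoxylin counterstain. Dye extracted with isopropanol and read at 510 nm, with control subtracted and the value normalized to SYBR green DNA stain.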

[8] = system: SK-MEL-28; assay: Induction of melanogenesis in human SK-MEL-28 cells assessed as cellular melanin content at 1 uM after 48 hrs by fluorimetry; assay type: functional, cell-based; conditions: in the assay text read “by spectrophotometry” for “by fluorimetry”
In short: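 SK-Mel-28 cells exposed to compound, washed in PBS and pelleted. Pellets of 2 × 10⁶ cells dissolved in 1 M NaOH for 1 h at 80 °C. Melanin read spectrophotometrically at 405 nm.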

[9] = system: SK-MEL-28; assay: Cell cycle arrest in human SK-MEL-28 cells assessed as accumulation at G1 phase at 1 uM after 48 hrs by FACS analysis; assay type: functional
In short: (§2)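 Cells plated at 250 000 per 100 mm plate and exposed to solvent vehicle or compound for 48 h. Trypsinized cells fixed in 70% ethanol, treated with 100 μg/mL RNase A for 30 min at 37 °C, then stained with 50 μg/mL propidium iodide in 0.25% Tween-20 for 30 min at 37 °C in the dark. DNA content of 1 × 10⁶ cells read by flow cytometry, giving sub-G1, G0/G1, S and G2/M fractions.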

[10] = system: SK-MEL-28; assay: Cell cycle arrest in human SK-MEL-28 cells assessed as accumulation at G2/M phase at 1 uM after 48 hrs by FACS analysis; assay type: functional; conditions: in the assay text read “G0/G1 phase” for “G2/M phase”; in short: as §2
[11] = system: SK-MEL-28; assay: Cell cycle arrest in human SK-MEL-28 cells assessed as accumulation at pre-G1 phase at 1 uM after 48 hrs by FACS analysis; assay type: functional; in short: as §2
[12] = system: SK-MEL-28; assay: Effect on human SK-MEL-28 cell morphology assessed as change from fibroblastic to melanocytic morphology at 1 uM after 48 hrs by light microscopy
[13] = system: NB-4; assay: Cytotoxicity against human NB4 cells after 72 hrs by trypan blue exclusion assay; assay type: functional, cell-based; conditions: NB-4, 72 h; in short: as §1
[14] = system: U-937; assay: Cytotoxicity against human U937 cells after 72 hrs by trypan blue exclusion assay; assay type: functional, cell-based; conditions: U-937, 72 h; in short: as §1
[15] = system: MCF7; assay: Cell cycle arrest in human MCF7 cells assessed as accumulation at G2/M phase at 1 uM after 48 hrs by FACS analysis; assay type: functional; in short: as §2
[16] = Cytotoxicity against mouse TSA cells after 72 hrs by trypan blue exclusion assay; assay type: functional, cell-based; conditions: TS/A; in short: as §1
[17] = Cytotoxicity against mouse Neuro2a cells after 72 hrs by trypan blue exclusion assay; assay type: functional, cell-based; conditions: N2a; in short: as §1
[18] = system: HCT-8; assay: Cytotoxicity against human HCT8 cells after 72 hrs by trypan blue exclusion assay; assay type: functional, cell-based; conditions: HCT-8, 72 h; in short: as §1
[19] = system: U-937; assay: Induction of dendrite outgrowth in IL-4/GMCSF-stimulated human U937 cells assessed as dendrite length after 48 hrs by light microscopy; assay type: functional
In short: (§3)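 U937 cells at 1.1 × 10⁶ cells/mL were primed with 10 ng/mL PMA for 48 h in RPMI with 10% heat-inactivated serum. Adherent cells were then given 100 ng/mL IL-4 plus 100 ng/mL GM-CSF or 100 nM compound for 48 h. Dendrite length scored by light microscopy, from none to over 100 μm with a contact network.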

[20] = system: MCF7; assay: Induction of human MCF7 cell differentiation assessed as milk fat accumulation in intracytoplasmic vesicle at 1 uM after 48 hrs by Bligh and Dyer method; assay type: functional, cell-based
In short: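 MCF-7 cells (5 million) exposed to vehicle or compound for 48 h, washed three times in PBS. Lipids extracted by the Bligh and Dyer method and triglycerides quantified.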

[21] = system: P19; assay: Cytotoxicity against mouse P19 cells after 3 days by trypan blue exclusion assay; assay type: functional, cell-based; conditions: Mus musculus, P19, 72 h; read-out: IC50
In short: (§4)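 U937 and P19 cells treated with compound. Cell death scored by trypan blue exclusion, with cells scraped, suspended in 0.25% w/v trypan blue in PBS and counted in a Malassez cell. IC50 is the concentration giving 50% cytotoxicity.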

[22] = system: U-937; assay: Induction of dendrite out growth in IL-4/GMCSF-stimulated human U937 cells assessed as dendrite length at 100 nM after 48 hrs by light microscopy; assay type: functional; in short: as §3
[23] = system: P19; assay: Cytotoxicity against mouse P19 cells after 72 hrs by trypan blue exclusion assay; assay type: functional, cell-based; conditions: P19, 72 h; in short: as §1
[24] = system: MCF7; assay: Induction of human MCF7 cell differentiation assessed as stimulation of milk fat globulin expression at 1 uM after 48 hrs by immunocytochemistry; assay type: functional, cell-based
[25] = system: MCF7; assay: Cytotoxicity against human MCF7 cells after 72 hrs by trypan blue exclusion assay; assay type: functional, cell-based; conditions: MCF7, 72 h; in short: as §1
[26] = system: SK-MEL-28; assay: Cell cycle arrest in human SK-MEL-28 cells assessed as accumulation at S phase at 1 uM after 48 hrs by FACS analysis; assay type: functional; in short: as §2
[27] = system: MCF7; assay: Cell cycle arrest in human MCF7 cells assessed as accumulation at S phase at 1 uM after 48 hrs by FACS analysis; assay type: functional; in short: as §2
[28] = system: SW-620; assay: Cytotoxicity against human SW620 cells after 72 hrs by trypan blue exclusion assay; assay type: functional, cell-based; conditions: SW-620, 72 h; in short: as §1
[29] = system: P19; assay: Induction of dendrite outgrowth in IL-4/GMCSF-stimulated mouse P19 cells assessed as dendrite length after 48 hrs by light microscopy; assay type: functional
[30] = system: MCF7; assay: Cell cycle arrest in human MCF7 cells assessed as accumulation at pre-G1 phase at 1 uM after 48 hrs by FACS analysis; assay type: functional; in short: as §2
[31] = system: KG-1; assay: Cytotoxicity against human KG1 cells after 72 hrs by trypan blue exclusion assay; assay type: functional, cell-based; conditions: KG-1, 72 h; in short: as §1
[32] = system: P19; assay: Induction of dendrite out growth in IL-4/GMCSF-stimulated mouse P19 cells assessed as dendrite length at 100 nM after 48 hrs by light microscopy; assay type: functional
[33] = system: SK-N-SH; assay: Cytotoxicity against human SK-N-SH cells after 72 hrs by trypan blue exclusion assay; assay type: functional, cell-based; in short: as §1
[34] = system: U-937; assay: Cytotoxicity against human U937 cells after 3 days by trypan blue exclusion assay; assay type: functional, cell-based; conditions: Homo sapiens, U-937, 72 h; read-out: IC50; in short: as §4
[35] = system: SK-MEL-28; assay: Induction of melanogenesis in human SK-MEL-28 cells assessed as cellular melanin content at 1 uM after 48 hrs by spectrophotometry
[36] = system: U-937; assay: Cytotoxicity against human U937 cells assessed as modification of cell morphology; assay type: functional
[37] = system: SK-MEL-28; assay: Cytotoxicity against human SK-MEL-28 cells after 72 hrs by trypan blue exclusion assay; assay type: functional, cell-based; conditions: SK-MEL-28, 72 h; in short: as §1
[38] = system: MCF7; assay: Cell cycle arrest in human MCF7 cells assessed as accumulation at G1 phase at 1 uM after 48 hrs by FACS analysis; assay type: functional; in short: as §2

Structure (SMILES): CC(C)CCC[C@@H](C)[C@H]1CC[C@H]2[C@@H]3C[C@@H](NCCc4cnc[nH]4)[C@@]4(O)C[C@@H](O)CC[C@]4(C)[C@H]3CC[C@]12C [DENDROGENIN A]
- IC50 [1]: 0.74 µM
- IC50 [2]: 0.68 µM
- IC50 [3]: 1.35 µM
- Activity [4]: Active
- Activity [5]: 65%
- IC50 [6]: 2.56 µM
- Activity [7]: Active
- Activity [8]: Active
- Activity [9]: 82%
- Activity [10]: 10%
- Activity [11]: 1%
- Activity [12]: Active
- IC50 [13]: 1.32 µM
- IC50 [14]: 0.79 µM
- Activity [15]: 11%
- IC50 [16]: 1.28 µM
- IC50 [17]: 2.32 µM
- IC50 [18]: 0.89 µM
- Activity [19]: > 200 um
- Activity [20]: Active
- IC50 [21]: 2.4 µM
- Activity [22]: 50 um
- IC50 [23]: 1.8 µM
- Activity [24]: Active
- IC50 [25]: 2.31 µM
- Activity [26]: 7%
- Activity [27]: 11%
- IC50 [28]: 0.42 µM
- Activity [29]: > 200 um
- Activity [30]: 3%
- IC50 [31]: 5.53 µM
- Activity [32]: 50 um
- IC50 [33]: 2.24 µM
- IC50 [34]: 0.8 µM
- Activity [35]: Active
- Activity [36]: 40%
- IC50 [37]: 2.12 µM
- Activity [38]: 75%
